Assay results collected from several papers.
Target: Serine/threonine-protein kinase Nek11 (NEK11, Homo sapiens, UniProt Q8NG66)
Residues used in one study (Q8NG66 1-645): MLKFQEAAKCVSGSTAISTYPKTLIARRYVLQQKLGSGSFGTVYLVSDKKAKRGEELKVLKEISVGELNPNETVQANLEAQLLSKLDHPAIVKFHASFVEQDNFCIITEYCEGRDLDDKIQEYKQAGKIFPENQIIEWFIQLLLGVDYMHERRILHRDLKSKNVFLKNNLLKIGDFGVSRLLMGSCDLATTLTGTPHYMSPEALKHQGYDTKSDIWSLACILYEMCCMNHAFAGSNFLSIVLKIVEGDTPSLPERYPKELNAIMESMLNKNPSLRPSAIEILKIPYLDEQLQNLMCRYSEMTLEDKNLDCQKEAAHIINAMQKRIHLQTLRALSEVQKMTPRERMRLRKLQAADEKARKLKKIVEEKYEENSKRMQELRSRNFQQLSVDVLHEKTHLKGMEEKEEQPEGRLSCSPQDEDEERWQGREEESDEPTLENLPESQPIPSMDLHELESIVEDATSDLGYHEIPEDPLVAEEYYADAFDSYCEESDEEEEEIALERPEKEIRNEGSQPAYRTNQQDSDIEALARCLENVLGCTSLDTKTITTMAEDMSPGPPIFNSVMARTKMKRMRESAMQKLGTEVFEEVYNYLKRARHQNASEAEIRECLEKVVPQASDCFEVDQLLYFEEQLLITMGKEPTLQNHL

SMILES	observed	technique	tested at	remaining binding [%]
C[C@@H](c1ccc(-n2cnc3c(N)ncnc32)cc1)N1CCc2nn(C)c(Cc3ccccc3)c2C1=O	binding	competition with immobilised ligand	0.1 µM	78
O=C(N[C@H]1CCCCC/C=C\C2C[C@@]2(C(=O)O)NC(=O)[C@@H]2C[C@@H](Oc3ccncc3)CN2C1=O)OC1CCCC1 (some centres unmarked)	binding	competition with immobilised ligand	1 µM	100
O=C(NCC1CCOCC1)c1n[nH]cc1NC(=O)c1c(F)cccc1F	binding	competition with immobilised ligand	1 µM	91
C[C@@H]1CCN(c2nccc(-c3cnn4ncccc34)n2)C1	binding		1 µM	90
COc1ccc2c(c1)O[C@@H](c1ccc(OC)c(OC)c1)C[C@H]2NC(=O)C1(c2ccc3c(c2)OC(F)(F)O3)CC1	cell-free assay	competition with immobilised ligand	1 µM	83
O=C(c1ccc(Nc2ncc(Cl)c(-c3ccc(Cl)s3)n2)cc1)N1CCC(N2CCCC2)CC1	binding	competition with immobilised ligand	1 µM	100
CCN1CCN(Cc2ccc(C(=O)Nc3ccc(C)c(Oc4ccc5c(c4)CC(=O)N5)c3)cc2C(F)(F)F)CC1	binding	competition with immobilised ligand	1 µM	100
COc1ccnn2ncc(-c3ccnc(N(C)C)n3)c12	binding		1 µM	100
Cc1cc(C)c(-n2ccn3nc(-c4cccnc4)cc23)cc1NC(=O)c1cc(C#N)cc(S(F)(F)(F)(F)F)c1	cell-free assay	competition with immobilised ligand	0.1 µM	86.1
O=C(NCCCN1CCOCC1)c1ccc(Nc2ncc(Cl)c(-c3ccc(Cl)s3)n2)cc1	binding	competition with immobilised ligand	1 µM	88
CN(C)c1nccc(-c2cnc3ncccn23)n1	binding		1 µM	81
Cn1nc(C(F)(F)F)cc1-c1cnc(N2CCc3cc(S(=O)(=O)Nc4c(F)cc(Cl)cc4F)cc(N4CCCC4=O)c32)nc1	cell-free assay	competition with immobilised ligand	1 µM	78
N[C@@H]1CCN(c2nccc(-c3cnn4ncccc34)n2)C1	binding		1 µM	100
O=C(NCCCC1CCCCC1)c1ccc(CNC(=O)c2cnn(-c3ccccc3)c2C(F)(F)F)cc1	cell-free assay	competition with immobilised ligand	0.1 µM	100
CC1CCCN1c1nccc(-c2cnn3ncccc23)n1 (centres unmarked)	binding		1 µM	100
Cc1cc(-n2nc(Cc3cc(F)cc(C(F)(F)F)c3)nc2C)ccc1C(N)=O	cell-free assay	competition with immobilised ligand	1 µM	100
O=C(c1ccc(Nc2nccc(-c3cc4ccccc4s3)n2)cc1)N1CCC(N2CCCC2)CC1	binding	competition with immobilised ligand	1 µM	78
CNC(=O)[C@@H]1CC[C@@H](n2c(-c3ccc4cnccc4c3)nc3ccc(C(=O)NCc4cccc(C(N)=O)c4)cc32)C1	binding	competition with immobilised ligand	1 µM	100
F[C@@H]1CCN(c2nccc(-c3cnn4ncccc34)n2)C1	binding		1 µM	100
c1cncc(-c2cccc(Nc3nccc(NC4CCCCC4)n3)c2)c1	binding	competition with immobilised ligand	10 µM	100
